According to ChEMBL document CHEMBL1131104, “Bicyclic acylguanidine Na+/H+ antiporter inhibitors” (J Med Chem, 1998):

Experiments:
[1] = target: Sodium/hydrogen exchanger (Oryctolagus cuniculus, UniProt P23791+P50482+P26432); experiment: Sodium/hydrogen exchanger antiport activity was measured using [22]Na+ uptake inhibition assay in acidified rabbit erythrocytes; assay type: cell-based
In short: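 Acidified rabbit erythrocytes; 22Na+ uptake measured in incubation buffer containing 10 mM Na+. Na+/H+-dependent uptake taken as the EIPA-sensitive portion of 22Na+ uptake.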

Homo sapiens [2] = species: Homo sapiens; experiment: Concentration to achieve half-maximal inhibition of acid-induced swelling in human platelets using platelet swelling assay; assay type: functional
In short: (§1)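 Human platelet-rich plasma from citrated venous blood (centrifuged 1000 rpm, 20 min, RT; pH adjusted to 7.4; used within 4–5 h). Final 2 × 10^8 platelets/mL in pH 6.6 buffer: 120 mM Na propionate, 20 mM K propionate, 20 mM HEPES, 10 mM glucose, 5 mM KCl, 1 mM MgCl2, 1 mM CaCl2, 0.86% DMSO. Swelling followed as absorbance drop at 680 nm over 4 min.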

Homo sapiens [3] = species: Homo sapiens; experiment: Concentration to achieve half-maximal inhibition of acid-induced swelling in human platelets using platelet swelling assay(PSA).; assay type: functional; in short: as §1

Row | Structure (SMILES) | IC50 [1] [nM] | IC50 (Homo sapiens [2]) [nM] | IC50 (Homo sapiens [3]) [nM]
1 | Cc1cc2c(cc1C(=O)N=C(N)N)S(=O)(=O)CCC2=O | 96 | 3670 | 
2 | Cc1cc2c(cc1C(=O)N=C(N)N)S(=O)(=O)CCC21OCCO1 | 130 | 1180 | 
3 | Cc1cc2c(cc1C(=O)N=C(N)N)S(=O)(=O)CC2(C)O (stereo not drawn) | 30 | 115 | 
4 | CC1(C)CC(C)(C)S(=O)(=O)c2cc(C(=O)N=C(N)N)ccc21 | 360 | 2080 | 
5 | Cc1cc2c(cc1C(=O)N=C(N)N)S(=O)(=O)C(C)(C)C2=O | 93 | 354 | 
6 | CO/N=C1\CS(=O)(=O)c2cc(C(=O)N=C(N)N)c(C)cc21 | 45 | 521 | 
7 | C=C1CCS(=O)(=O)c2cc(C(=O)N=C(N)N)c(C)cc21 | 29 |  | 1370
8 | Cc1cc2c(cc1C(=O)N=C(N)N)S(=O)(=O)C(C)(C)CO2 | 36 | 843 | 
9 | CCC1CS(=O)(=O)c2cc(C(=O)N=C(N)N)c(C)cc21 (stereo not drawn) | 24 | 78 | 
10 | Cc1cc2c(cc1C(=O)N=C(N)N)S(=O)(=O)C/C2=N\O | 16 | 197 | 
11 | Cc1cc2c(cc1C(=O)N=C(N)N)S(=O)(=O)CC2C(C)C (stereo not drawn) | 21 | 77 | 
12 | Cc1cc2c(cc1C(=O)N=C(N)N)S(=O)(=O)CC21OCCO1 | 60 | 485 | 
13 | N=C(N)NC(=O)c1ccc2c(c1)S(=O)(=O)CC2 | 790 | > 100000 | 
14 | Cc1cc2c(cc1C(=O)N=C(N)N)S(=O)(=O)CC2 | 60 | 587 | 
15 | COC1CS(=O)(=O)c2cc(C(=O)N=C(N)N)ccc21 (stereo not drawn) | 700 | > 100000 | 
16 | Cc1cc2c(cc1C(=O)N=C(N)N)S(=O)(=O)CC2(O)Cc1ccccc1 (stereo not drawn) | 43 | 157 | 
17 | Cc1cc2c(cc1C(=O)N=C(N)N)S(=O)(=O)CC2N (stereo not drawn) | 116 | 692 | 
18 | Cc1cc2c(cc1C(=O)N=C(N)N)S(=O)(=O)CCC2C (stereo not drawn) | 45 | 655 | 
19 | COC1c2cc(C)c(C(=O)N=C(N)N)cc2S(=O)(=O)C1(C)C (stereo not drawn) | 27 | 138 | 

Row | Structure (SMILES) | IC50 [1] [nM] | IC50 (Homo sapiens [2]) [nM] | IC50 (Homo sapiens [3]) [nM]
20 | Cc1cc2c(cc1C(=O)N=C(N)N)S(=O)(=O)C(C)(C)C2C (stereo not drawn) | 14 | 306 | 
21 | Cc1cc2c(cc1C(=O)N=C(N)N)S(=O)(=O)CC2C (stereo not drawn) | 44 | 182 | 
22 | CC1=C(N)c2cc(C)c(C(=O)N=C(N)N)cc2S1(=O)=O | 56 | 2320 | 
23 | COC1(C)CS(=O)(=O)c2cc(C(=O)N=C(N)N)c(C)cc21 (stereo not drawn) | 40 | 321 | 
24 | Cc1cc2c(cc1C(=O)N=C(N)N)S(=O)(=O)C(C)(C)C2O (stereo not drawn) | 28 | 258 | 
25 | Cc1cc2c(cc1C(=O)N=C(N)N)S(=O)(=O)C(C)(C)C2(C)O (stereo not drawn) | 17 | 102 | 
26 | C=C1c2cc(C)c(C(=O)N=C(N)N)cc2S(=O)(=O)C1(C)C | 13 | 114 | 
27 | CCC1(O)CS(=O)(=O)c2cc(C(=O)N=C(N)N)c(C)cc21 (stereo not drawn) | 34 | 77 | 
28 | N=C(N)NC(=O)c1ccc2c(c1)S(=O)(=O)CC2O (stereo not drawn) | 1500 | > 100000 | 
29 | CC(C)=C1CS(=O)(=O)c2cc(C(=O)N=C(N)N)c(C)cc21 | 54 | 5030 | 
30 | Cc1cc2c(cc1C(=O)N=C(N)N)S(=O)(=O)CC2O (stereo not drawn) | 70 | 1050 | 
31 | Cc1cc2c(cc1C(=O)N=C(N)N)S(=O)(=O)CCC2 | 95 | 14300 | 
32 | Cc1cc2c(cc1C(=O)N=C(N)N)S(=O)(=O)CCCO2 | 28 | 537 | 
33 | CC1(C)CCS(=O)(=O)c2cc(C(=O)N=C(N)N)ccc21 | 2200 |  | 
34 | Cc1cc2c(cc1C(=O)N=C(N)N)S(=O)(=O)C(C)(C)CC2C (stereo not drawn) | 38 | 1100 | 
35 | Cc1cc2c(cc1C(=O)N=C(N)N)S(=O)(=O)CCCC2 | 19 | 274 | 
36 | COC1CS(=O)(=O)c2cc(C(=O)N=C(N)N)c(C)cc21 (stereo not drawn) | 96 | 208 | 
37 | CC(C)c1ccc(C(=O)N=C(N)N)cc1S(C)(=O)=O [CARIPORIDE] |  | 117 | 
38 | Cc1cc(-n2cccc2)c(S(C)(=O)=O)cc1C(=O)N=C(N)N [ENIPORIDE] |  | 32 | 
